Source: ChEMBL document CHEMBL3425409, “General role of the amino and methylsulfamoyl groups in selective cyclooxygenase(COX)-1 inhibition by 1,4-diaryl-1,2,3-triazoles and validation of a predictive pharmacometric PLS model” (Eur J Med Chem, 2015)
Calls of active or inactive are those of the source. No cut-off for these calls is given here.

Assays:
[1] = biological target: T1, Prostaglandin G/H synthase 2 (Ovis aries) (UniProt P79208); assay: Inhibition of ovine COX-2 assessed as inhibition of PGH2 production using arachidonic acid as substrate at 50 uM by TMPD oxidation based colorimetric assay
T1 sequence (whole entry): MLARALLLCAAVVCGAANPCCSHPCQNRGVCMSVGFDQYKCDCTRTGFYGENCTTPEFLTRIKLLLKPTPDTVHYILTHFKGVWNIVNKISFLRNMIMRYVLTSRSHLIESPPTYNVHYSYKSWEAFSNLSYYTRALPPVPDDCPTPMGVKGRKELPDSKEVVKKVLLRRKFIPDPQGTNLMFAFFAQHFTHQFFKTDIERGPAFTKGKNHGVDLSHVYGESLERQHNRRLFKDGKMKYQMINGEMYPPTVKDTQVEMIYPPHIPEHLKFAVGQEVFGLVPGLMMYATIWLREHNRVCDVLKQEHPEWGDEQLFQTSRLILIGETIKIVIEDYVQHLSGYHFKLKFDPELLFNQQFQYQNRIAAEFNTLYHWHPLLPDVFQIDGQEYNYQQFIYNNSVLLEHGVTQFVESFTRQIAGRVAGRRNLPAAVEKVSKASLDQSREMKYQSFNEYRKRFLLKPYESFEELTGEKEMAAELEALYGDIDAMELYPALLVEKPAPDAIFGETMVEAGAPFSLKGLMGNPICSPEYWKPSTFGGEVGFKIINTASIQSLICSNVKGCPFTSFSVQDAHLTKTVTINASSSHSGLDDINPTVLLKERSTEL
Outline: (§1)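 Ovine COX-1 and COX-2 tested with a commercial colorimetric COX inhibitor screening kit, run per the manufacturer's protocol. The kit reads the enzyme's peroxidase activity. Compounds screened as percent inhibition at a single 50 µM concentration.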

[2] = biological target: T2, Prostaglandin G/H synthase 1 (Ovis aries) (UniProt P05979); assay: Inhibition of ovine COX-1 assessed as inhibition of PGH2 production using arachidonic acid as substrate at 50 uM by TMPD oxidation based colorimetric assay; outline: as §1
T2 sequence (whole entry): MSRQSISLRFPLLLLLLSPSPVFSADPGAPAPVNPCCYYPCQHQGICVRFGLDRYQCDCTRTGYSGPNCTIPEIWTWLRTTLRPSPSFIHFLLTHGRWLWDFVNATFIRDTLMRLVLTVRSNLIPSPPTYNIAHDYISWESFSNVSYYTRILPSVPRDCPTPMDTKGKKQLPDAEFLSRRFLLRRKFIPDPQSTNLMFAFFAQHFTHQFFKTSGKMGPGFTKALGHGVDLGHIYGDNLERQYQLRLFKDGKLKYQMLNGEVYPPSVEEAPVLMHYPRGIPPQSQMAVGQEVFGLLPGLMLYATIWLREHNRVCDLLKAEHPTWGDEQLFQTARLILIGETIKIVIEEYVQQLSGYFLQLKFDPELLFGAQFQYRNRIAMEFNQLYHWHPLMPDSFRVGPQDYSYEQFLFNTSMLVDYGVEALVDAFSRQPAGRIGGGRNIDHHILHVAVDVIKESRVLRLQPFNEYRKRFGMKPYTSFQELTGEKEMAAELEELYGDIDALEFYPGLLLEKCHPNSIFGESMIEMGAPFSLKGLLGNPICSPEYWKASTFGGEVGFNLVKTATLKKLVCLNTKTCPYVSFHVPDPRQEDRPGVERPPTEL

MCF7 = assay: Antiproliferative activity against human MCF7 cells assessed as cell growth inhibition after 48 hrs by MTT assay; format: cell-based; conditions: mcf7, 48 h
Outline: (§2)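 MTT read-out of growth after 48 h. After the drug incubation, MTT was added at 0.5 mg/mL for 3 h at 37 °C. Supernatant was removed, formazan dissolved in DMSO, and absorbance read.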

SK-OV-3 = assay: Antiproliferative activity against human SKOV3 cells assessed as cell growth inhibition after 48 hrs by MTT assay; format: cell-based; conditions: sk-ov-3, 48 h; outline: as §2
[3] = biological target: T3, Prostaglandin G/H synthase 2 (Ovis aries, UniProt P79208); assay: Inhibition of ovine COX-2 assessed as inhibition of PGH2 production using arachidonic acid as substrate by TMPD oxidation based colorimetric assay
T3 sequence (P79208 whole entry): T1 sequence (whole entry)

[4] = biological target: T4, Prostaglandin G/H synthase 2 (Homo sapiens, UniProt P35354); assay: Inhibition of LPS-induced COX2 in human whole blood assessed as reduction in […] levels by radioimmunoassay
T4 sequence (P35354 whole entry): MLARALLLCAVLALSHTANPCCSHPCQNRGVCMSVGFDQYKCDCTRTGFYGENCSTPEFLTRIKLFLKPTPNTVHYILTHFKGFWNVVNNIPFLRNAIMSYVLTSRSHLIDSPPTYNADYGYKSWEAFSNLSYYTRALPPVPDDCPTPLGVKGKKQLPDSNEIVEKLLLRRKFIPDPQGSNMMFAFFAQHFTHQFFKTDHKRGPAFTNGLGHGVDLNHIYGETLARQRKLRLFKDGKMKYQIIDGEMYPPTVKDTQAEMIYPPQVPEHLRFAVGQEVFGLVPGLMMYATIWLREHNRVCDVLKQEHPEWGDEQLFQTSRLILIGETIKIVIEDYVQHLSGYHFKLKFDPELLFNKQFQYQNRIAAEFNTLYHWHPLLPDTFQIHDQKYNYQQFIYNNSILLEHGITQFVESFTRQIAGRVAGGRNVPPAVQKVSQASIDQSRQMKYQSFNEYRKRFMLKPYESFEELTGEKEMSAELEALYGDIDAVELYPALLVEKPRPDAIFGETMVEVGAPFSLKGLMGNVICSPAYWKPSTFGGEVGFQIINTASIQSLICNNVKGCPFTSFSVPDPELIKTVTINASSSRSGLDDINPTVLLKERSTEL

Row | SMILES | inhibition [1] | inhibition [2] | further results
1 | COc1ccc(-n2nnc(-c3ccc(S(C)(=O)=O)cc3)c2C)cc1 | inactive | 20% | 
2 | Clc1ccc(-c2noc(CBr)c2-c2ccccc2)o1 |  | 37% | 
3 | COc1ccc(-n2nc(C(F)(F)F)cc2-c2ccco2)cc1 | 28% |  | 
4 | COC(=O)Cc1onc(-c2ccc(Cl)o2)c1-c1ccccc1 |  | 7% | 
5 | Cc1c(-c2ccccc2)nnn1-c1ccc(Cl)cc1 | inactive | inactive | 
6 | COc1ccc(-c2nnn(-c3ccc(S(C)(=O)=O)cc3)c2C)cc1 | inactive | 55% | 
7 | COc1ccc(-n2nnc(-c3ccc([N+](=O)[O-])cc3)c2C)cc1 | inactive | 20% | 
8 | Cc1c(-c2ccccc2)nnn1-c1ccc(O)cc1 | 26% | inactive | 
9 | COc1ccc(-n2nnc(-c3ccc(SC)cc3)c2C)cc1 | inactive | inactive | 
10 | N#CCc1onc(-c2ccc(Cl)o2)c1-c1ccccc1 |  | 11% | 
11 | COc1ccc(-n2nnc(-c3ccccc3)c2C)cc1 | 35% | 26% | 
12 | Cc1c(-c2ccccc2)nnn1-c1ccc([N+](=O)[O-])cc1 | inactive | inactive | 
13 | Cc1c(-c2ccccc2)nnn1-c1ccc(N)cc1 | inactive | 56% | Activity (MCF7): Non-toxic; Activity (SK-OV-3): Non-toxic
14 | Cc1c(-c2ccccc2)nnn1-c1ccc(F)cc1 | inactive | inactive | 
15 | Cc1c(-c2ccco2)nnn1-c1ccc([N+](=O)[O-])cc1 | 40% | inactive | 
16 | CSc1ccc(-n2nnc(-c3ccccc3)c2C)cc1 | 14% | inactive | 
17 | COc1ccc(-c2noc(CC(=O)O)c2-c2ccc(OC)cc2)cc1 [MOFEZOLAC] |  |  | IC50 [3]: 440 nM
18 | Cc1c(-c2ccccc2)nnn1-c1ccc(S(C)(=O)=O)cc1 | 20% | 21% | 
19 | COc1ccc(-c2nnn(-c3ccc(SC)cc3)c2C)cc1 | inactive | inactive | 
20 | Cc1onc(-c2ccc(Cl)o2)c1-c1ccccc1 |  | 89% | IC50 [4]: > 100000 nM
21 | COc1ccc(-c2nnn(-c3ccc(OC)cc3)c2C)cc1 | inactive | 25% | 
22 | COc1ccc(-n2nnc(-c3ccco3)c2C)cc1 | inactive | inactive | 
23 | COc1ccc(-n2nnc(-c3ccc(Cl)o3)c2C)cc1 | inactive | 45% | 
24 | COc1ccc(-n2nnc(-c3ccc(N)cc3)c2C)cc1 | inactive | 100% | Activity (MCF7): Non-toxic; Activity (SK-OV-3): Non-toxic
